Laboratory results reported in ChEMBL document CHEMBL1806473, “Structure-based optimization of click-based histone deacetylase inhibitors” (Eur J Med Chem, 2011).

Experiments:
BT-549 [1] = assay: Antiproliferative activity against human BT549 cells by SRB assay; assay type: functional
Summary of the method: (§1)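 Tested in the NCI in vitro human tumor cell line screen, run by the National Cancer Institute. Each compound was given at five concentrations (100, 10, 1.0, 0.1 and 0.01 μM). GI50 is the drug concentration that reduces growth of treated cells to half that of control cells during drug incubation, judged from the SRB signal.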

DU-145 [2] = assay: Cytotoxicity against human DU145 cells; assay type: cell-based
Summary of the method: (§2)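 Tested in the NCI in vitro disease-oriented human tumour cell line screen, with screening performed by NCI. Growth was read by SRB signal over the drug incubation period at five concentrations: 100, 10, 1.0, 0.1 and 0.01 μM. GI50 is the concentration that reduces growth of treated cells to half that of control cells.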

NCI-H460 [3] = assay: Cytotoxicity against human NCI-H460 cells; assay type: cell-based
A549 = assay: Cytotoxicity against human A549 cells; assay type: cell-based; summary of the method: as §2
SK-OV-3 [4] = assay: Antiproliferative activity against human SKOV3 cells by SRB assay; assay type: functional; summary of the method: as §1
COLO 205 = assay: Cytotoxicity against human COLO205 cells; assay type: cell-based; summary of the method: as §2
M14 [5] = assay: Cytotoxicity against human M14 cells; assay type: cell-based
TK-10 = assay: Antiproliferative activity against human TK10 cells by SRB assay; assay type: functional
Summary of the method: (§3)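 Cell growth was tested in the NIH in vitro disease-oriented human tumor cell line screen, which NCI ran for these compounds. Compounds were tested at five concentrations (100, 10, 1.0, 0.1 and 0.01 μM), and growth was read by SRB signal. GI50 is the drug concentration that reduces growth of treated cells to half that of control cells during drug incubation.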

K562 = assay: Antiproliferative activity against human K562 cells by SRB assay; assay type: functional; summary of the method: as §1
Malme-3M [6] = assay: Cytotoxicity against human MALME-3M cells; assay type: cell-based; summary of the method: as §2
BT-549 [7] = assay: Cytotoxicity against human BT549 cells; assay type: cell-based
MDA-MB-231 [8] = assay: Cytotoxicity against human MDA-MB-231 cells; assay type: functional; summary of the method: as §2
NCI-H23 [9] = assay: Antiproliferative activity against human NCI-H23 cells by SRB assay; assay type: functional; summary of the method: as §1
LOX IMVI [10] = assay: Antiproliferative activity against human LOXIMVI cells by SRB assay; assay type: functional; summary of the method: as §1
RXF 393 = assay: Antiproliferative activity against human RXF393 cells by SRB assay; assay type: functional; summary of the method: as §1
ACHN = assay: Antiproliferative activity against human ACHN cells by SRB assay; assay type: functional; summary of the method: as §1
786-0 [11] = assay: Antiproliferative activity against human 786-0 cells by SRB assay; assay type: functional; summary of the method: as §1
SN12C = assay: Antiproliferative activity against human SN12C cells by SRB assay; assay type: functional; summary of the method: as §1
CCRF-CEM = assay: Cytotoxicity against human CCRF-CEM cells; assay type: cell-based
HOP-92 = assay: Cytotoxicity against human HOP92 cells; assay type: cell-based
CAKI-1 = assay: Cytotoxicity against human Caki1 cells; assay type: cell-based
SF-539 [12] = assay: Cytotoxicity against human SF539 cells; assay type: cell-based; summary of the method: as §2
A498 [13] = assay: Antiproliferative activity against human A498 cells by SRB assay; assay type: functional; summary of the method: as §1
EKVX [14] = assay: Antiproliferative activity against human EKVX cells by SRB assay; assay type: functional; summary of the method: as §1
U-251 = assay: Antiproliferative activity against human U251 cells by SRB assay; assay type: functional; summary of the method: as §3
OVCAR-4 = assay: Cytotoxicity against human OVCAR4 cells; assay type: cell-based
M14 [15] = assay: Antiproliferative activity against human M14 cells by SRB assay; assay type: functional; summary of the method: as §1
SF-268 [16] = assay: Antiproliferative activity against human SF268 cells by SRB assay; assay type: functional; summary of the method: as §1
T47D = assay: Antiproliferative activity against human T47D cells by SRB assay; assay type: functional; summary of the method: as §3
SF-268 [17] = assay: Cytotoxicity against human SF268 cells; assay type: cell-based; summary of the method: as §2
MDA-MB-435 [18] = assay: Cytotoxicity against human MDA-MB-435 cells; assay type: cell-based
UACC-62 = assay: Antiproliferative activity against human UACC62 cells by SRB assay; assay type: functional; summary of the method: as §3
SF-295 = assay: Antiproliferative activity against human SF295 cells by SRB assay; assay type: functional; summary of the method: as §1
A498 [19] = assay: Cytotoxicity against human A498 cells; assay type: cell-based
PC-3 = assay: Cytotoxicity against human PC3 cells; assay type: cell-based
SR [20] = assay: Antiproliferative activity against human SR cells by SRB assay; assay type: functional; summary of the method: as §3
SW-620 [21] = assay: Cytotoxicity against human SW620 cells; assay type: cell-based
Summary of the method: (§4)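 Screened by NCI in its in vitro disease-oriented human tumour cell line panel. Compounds tested at five concentrations (100, 10, 1.0, 0.1 and 0.01 μM). Growth read by sulforhodamine B (SRB) signal. GI50 is the concentration reducing growth of treated cells to half that of control cells during the drug incubation.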

EKVX [22] = assay: Cytotoxicity against human EKVX cells; assay type: cell-based; summary of the method: as §2
SR [23] = assay: Cytotoxicity against human SR cells; assay type: cell-based; summary of the method: as §4
SK-MEL-2 = assay: Cytotoxicity against human SK-MEL-2 cells; assay type: cell-based; summary of the method: as §2
OVCAR-5 [24] = assay: Cytotoxicity against human OVCAR5 cells; assay type: cell-based; summary of the method: as §2
OVCAR-3 = assay: Antiproliferative activity against human OVCAR3 cells by SRB assay; assay type: functional; summary of the method: as §1
HCT-15 = assay: Antiproliferative activity against human HCT15 cells by SRB assay; assay type: functional; summary of the method: as §1
NCI-H322M [25] = assay: Cytotoxicity against human NCI-H322M cells; assay type: cell-based
NCI-H23 [26] = assay: Cytotoxicity against human NCI-H23 cells; assay type: cell-based
SW-620 [27] = assay: Antiproliferative activity against human SW620 cells by SRB assay; assay type: functional; summary of the method: as §3
NCI-H460 [28] = assay: Antiproliferative activity against human NCI-H460 cells by SRB assay; assay type: functional; summary of the method: as §1
NCI-H322M [29] = assay: Antiproliferative activity against human NCI-H322M cells by SRB assay; assay type: functional; summary of the method: as §1
SF-539 [30] = assay: Antiproliferative activity against human SF539 cells by SRB assay; assay type: functional; summary of the method: as §1
SK-MEL-28 = assay: Antiproliferative activity against human SK-MEL-28 cells by SRB assay; assay type: functional; summary of the method: as §1
786-0 [31] = assay: Cytotoxicity against human 786-0 cells; assay type: cell-based
MCF7 = assay: Antiproliferative activity against human MCF7 cells by SRB assay; assay type: functional; summary of the method: as §1
DU-145 [32] = assay: Antiproliferative activity against human DU145 cells by SRB assay; assay type: functional; summary of the method: as §1
Malme-3M [33] = assay: Antiproliferative activity against human MALME-3M cells by SRB assay; assay type: functional; summary of the method: as §1
HCT-116 = assay: Antiproliferative activity against human HCT116 cells by SRB assay; assay type: functional; summary of the method: as §1
LOX IMVI [34] = assay: Cytotoxicity against human LOXIMVI cells; assay type: cell-based
MDA-MB-231 [35] = assay: Antiproliferative activity against human MDA-MB-231 cells by SRB assay; assay type: functional; summary of the method: as §1
SK-OV-3 [36] = assay: Cytotoxicity against human SKOV3 cells; assay type: cell-based
NCI-H226 = assay: Cytotoxicity against human NCI-H226 cells; assay type: cell-based
UO-31 = assay: Antiproliferative activity against human UO31 cells by SRB assay; assay type: functional; summary of the method: as §3
HT-29 = assay: Cytotoxicity against human HT-29 cells; assay type: cell-based; summary of the method: as §2
OVCAR-5 [37] = assay: Antiproliferative activity against human OVCAR5 cells by SRB assay; assay type: functional; summary of the method: as §1
MDA-MB-435 [38] = assay: Antiproliferative activity against human MDA-MB-435 cells by SRB assay; assay type: functional; summary of the method: as §1
HOP-62 = assay: Cytotoxicity against human HOP62 cells; assay type: cell-based; summary of the method: as §2
MDA-MB-468 = assay: Antiproliferative activity against human MDA-MB-468 cells by SRB assay; assay type: functional; summary of the method: as §1

O=C(/C=C/c1cn(C(/C=C/c2ccccc2)Cc2ccccc2)nn1)NO (stereo not given) gave a GI50 (BT-549 [1]) of 1620 nM, an LC50 (DU-145 [2]) of 46300 nM and an LC50 (NCI-H460 [3]) of 27200 nM. The LC50 (A549) was 64600 nM, the GI50 (SK-OV-3 [4]) was 1980 nM and the LC50 (COLO 205) was 8000 nM. The LC50 (M14 [5]) was 16500 nM, the GI50 (TK-10) was 827 nM and the GI50 (K562) was 1050 nM. For the same compound, the LC50 (Malme-3M [6]) was 28600 nM, the LC50 (BT-549 [7]) was > 100000 nM and the LC50 (MDA-MB-231 [8]) was 53900 nM. For the same compound, the GI50 (NCI-H23 [9]) was 1510 nM, the GI50 (LOX IMVI [10]) was 521 nM and the GI50 (RXF 393) was 1210 nM. It also gave a GI50 (ACHN) of 1230 nM, a GI50 (786-0 [11]) of 1380 nM and a GI50 (SN12C) of 2340 nM. The LC50 (CCRF-CEM) was > 100000 nM, the LC50 (HOP-92) was 11600 nM and the LC50 (CAKI-1) was 6250 nM. The LC50 (SF-539 [12]) was 6910 nM, the GI50 (A498 [13]) was 1160 nM and the GI50 (EKVX [14]) was 1460 nM. The GI50 (U-251) was 948 nM, the LC50 (OVCAR-4) was 61600 nM and the GI50 (M14 [15]) was 1180 nM. The GI50 (SF-268 [16]) was 1220 nM, the GI50 (T47D) was 411 nM and the LC50 (SF-268 [17]) was 9170 nM. The LC50 (MDA-MB-435 [18]) was 15700 nM, the GI50 (UACC-62) was 898 nM and the GI50 (SF-295) was 291 nM. For the same compound, the LC50 (A498 [19]) was 5460 nM, the LC50 (PC-3) was > 100000 nM and the GI50 (SR [20]) was 624 nM. For the same compound, the LC50 (SW-620 [21]) was 13600 nM, the LC50 (EKVX [22]) was 87400 nM and the LC50 (SR [23]) was > 100000 nM. For the same compound, the LC50 (SK-MEL-2) was 49200 nM, the LC50 (OVCAR-5 [24]) was 22300 nM and the GI50 (OVCAR-3) was 1160 nM. For the same compound, the GI50 (HCT-15) was 1590 nM, the LC50 (NCI-H322M [25]) was 46700 nM and the LC50 (NCI-H23 [26]) was 8680 nM. The GI50 (SW-620 [27]) was 892 nM, the GI50 (NCI-H460 [28]) was 1040 nM and the GI50 (NCI-H322M [29]) was 1370 nM. The GI50 (SF-539 [30]) was 1140 nM, the GI50 (SK-MEL-28) was 1300 nM and the LC50 (786-0 [31]) was 6450 nM. For the same compound, the GI50 (MCF7) was 1210 nM, the GI50 (DU-145 [32]) was 1080 nM and the GI50 (Malme-3M [33]) was 305 nM. It also gave a GI50 (HCT-116) of 382 nM, an LC50 (LOX IMVI [34]) of 4620 nM and a GI50 (MDA-MB-231 [35]) of 2210 nM. The LC50 (SK-OV-3 [36]) was 13300 nM, the LC50 (NCI-H226) was 46800 nM and the GI50 (UO-31) was 650 nM. For the same compound, the LC50 (HT-29) was > 100000 nM, the GI50 (OVCAR-5 [37]) was 426 nM and the GI50 (MDA-MB-435 [38]) was 866 nM. It also gave an LC50 (HOP-62) of 18300 nM and a GI50 (MDA-MB-468) of 1520 nM.
